Results pooled from the literature.
Each line is one published result; the experiments were not run side by side. In brackets after ≈: the same amount, converted by molar mass.

The MIC90 of `COc1c(N2C[C@@H]3CCCN[C@@H]3C2)c(F)cc2c(=O)c(C(=O)O)cn(C3CC3)c12` is reported as 0.06 µg/mL (≈ 0.149 µM) (Aliivibrio fischeri; microbial growth).
For `Cl.NCCc1ccccc1Oc1ccc(-c2noc(-c3ccc(O)cc3)n2)cc1`, the MIC was 8 µg/mL (Clostridioides difficile; microbial growth, broth dilution; 48 h).
For `Cc1ccc(C)n1-c1ccc(-c2n[nH]c(=S)[nH]2)cc1`, the MIC was over 500 µg/mL (Saccharomyces cerevisiae; microbial growth, broth dilution; ATCC9763).
With `O=C(N/N=C/c1ccc([N+](=O)[O-])o1)c1ccc(O)cc1` the MIC90 was 7.8 µg/mL (≈ 28.3 µM) (Aliivibrio fischeri; microbial growth).
`O=C(Nc1cc(F)c(F)c(F)c1)c1ccc(F)c(S(=O)(=O)NCc2ccc(B(O)O)cc2)c1` gave an EC50 of 380 nM (Hepatitis B virus; viral replication, inhibitor, qPCR; HePAD38; 6 days).
`O=C(O)CCc1ccccc1Oc1ccc(-c2noc(-c3ccc(O)cc3)n2)cc1` gave an MIC of 4 µg/mL (≈ 9.94 µM) (Clostridioides difficile; microbial growth, broth dilution; 48 h).
`Cc1ccc(C)n1-c1ccc(-c2nnc(-c3ccccc3[N+](=O)[O-])[nH]2)cc1` gave an MIC of 31.2 µg/mL (≈ 87 µM) (Saccharomyces cerevisiae; microbial growth, broth dilution; ATCC9763).
For `CC1(C)OB(c2ccc(CNS(=O)(=O)c3cc(C(=O)Nc4cc(F)c(F)c(F)c4)ccc3F)cc2)OC1(C)C`, the EC50 was 490 nM (Hepatitis B virus; viral replication, inhibitor, qPCR; HePAD38; 6 days).
For `Nc1ccn([C@@H]2CS[C@H](CO)O2)c(=O)n1`, the IC50 was 7370 nM (Hepatitis B virus; viral replication, qPCR; HepG2.2.15; 6 days).
The MIC of `O=C(O)CNc1ccc(-c2nc(-c3ccc(Oc4ccccc4)cc3)no2)cc1` is reported as 13 µg/mL (≈ 33.6 µM) (Clostridioides difficile; microbial growth, broth dilution; 48 h).
